Data as given in the EternaBench riboswitch data.

System: MS2 coat protein
Assay: apparent Kd, MS2 coat protein; higher = weaker binding; RNA-MaP array; FMN 200 µM where present
Method in brief: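 Green signal from SNAP-549-labelled MS2 coat protein was normalised to red-channel RNA signal and to the median Fmax of control clusters. The protein was titrated from 0.7 or 1.5 nM, doubling to 3 µM, without and then with constant ligand, over designs transcribed by stalled E. coli RNA polymerase on Illumina sequencing-chip clusters, in 100 mM Tris-HCl pH 7.5, 80 mM KCl, 4 mM MgCl2, BSA, DTT, yeast tRNA and Tween-20. The apparent Kd is the median of filtered per-cluster binding-curve fits.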

[1] = designed as: ON switch for flavin mononucleotide, no ligand
[2] = ligand present: flavin mononucleotide, designed as: ON switch for flavin mononucleotide
[3] = designed as: OFF switch for flavin mononucleotide, no ligand
[4] = ligand present: flavin mononucleotide, designed as: OFF switch for flavin mononucleotide

Row | Sequence | apparent Kd [1] | apparent Kd [2] | apparent Kd [3] | apparent Kd [4]
1 | GCGUUCUUGUAGAAGGUACAUGAAAUCUAUUUUUAACACAUGAAACAUGAGGAUCACCCAUGUUGUAAGGAUAUACAUGAACGC | 7.26 nM | 6.09 nM |  | 
2 | UGGUUCCUGCAGAAGGUGUAGGCGACUUGCUUGCAAGGAUAUGCACAUGAGGAUCACCCAUGUAGCUAAAAGUUUGCAACGUGG |  |  | 12.8 nM | 65.1 nM
3 | AACUGUACAGGAUAUACAUGAGGAUCACCCAUGUGAGAAUUAAGUGGAGAACCACAAAGUAGAAGGGUACAGGA |  |  | 44.8 nM | 286 nM
4 | UGUGUUAUAGGAUAUACGGGUAUGUGAAUCUCUCCAUCGGUACAUGAGGAUCACCCAUGUAGAAGGAUAAGGUA |  |  | 35.7 nM | 80.8 nM
5 | AAAAAACAUGAGGAUCACCCAUGUAAUAAAACGUCAGGAUAUUGAUUUUAUUAUUUAUUGCAAGAAGGGACAAAAA | 56.5 nM | 24 nM |  | 
6 | GAAUGCAGAGGAUAUACGGGACAGCAUCGAAAGAUGCUGAAACAUGAGGAUCACCCAUGUAGAAGGCUGCAGAA |  |  | 73.2 nM | 154 nM
7 | AAUAUGAGCUGGUUAUAAAACCUGACAUGAGGAUCACCCAUGUAGGAUAUCAGCACGAUAAGUGCUGAGAAGGACAUCCAGCUC |  |  | 13.4 nM | 14 nM
8 | GUGCCAUAUGAGAAGGCGAUCAUGAAACAUGAUCGAGGAUAUCAUGAAAACAUGAGGAUCACCCAUGUAUGGGUAUUAAGGUAC | 64.3 nM | 28.9 nM |  | 
9 | AUAGUGGUUUUCUGGAUGUUGAACAUGAGGAUCACCCAUGUAGAGGAUAUCCACGGAAAUCCGUAGGAGAAGGCUGGUGGAAAA |  |  | 15.6 nM | 26.7 nM
10 | UUCCUCGUUGUGAGGAUAUCGUAUUCUUUUUGUUACGAGAAGGCACAUGAGGAUCACCCAUGUUUCUUGAUGUU |  |  | 19.5 nM | 68.8 nM
11 | UGACCCAUGACAUGAGAUGACAUGAGGAUCACCCAUGUUUACAAGGAUAUGUUGAUGAAACAUCAACAGAAGGUGUAAUGGGCU |  |  | 29.8 nM | 158 nM
12 | UAAUAAUUAUGAGGAUAUAUACAACAUGAGGAUCACCCAUGUACCCAUGUAGUAGAAGGCAUAUUUUUAGUUAAUAACAUAACU | 75.2 nM | 31.1 nM |  | 
13 | UCAUAAUAGAUCCUAUUUAUCUACAUGAGGAUCACCCAUGUGCAGGAUAUGCUAUAAUUUAAUAAGCAGAAGGGCAAUUUCAGA |  |  | 96.8 nM | 381 nM
14 | CGAGCUGCUGUGAGGAUAUGCCUGUGGGUGCGUGGGUAGAAGGCACAUGAGGAUCACCCAUGUCCUGCAGCUCG |  |  | 856 nM | 412 nM
15 | CUUUUGUGAGGAUAUCAGUAGUAAAAAAAUAAAAUUAUUACUGAGAAGGCACAUGAGGAUCACCCAUGUUCCUC |  |  | 34 nM | 196 nM
16 | CAGCGCUGUCGAGAGGAUAUGCGGUGAUGGACAUGAGGAUCACCCAUGUUAGCGAUGGCAUUACGGUAGAAGGCUCUACAGCUGC | 40.3 nM | 16.4 nM |  | 
17 | GUGACCCAUUAACAGUUACCACAUGAGGAUCACCCAUGUGCGAAGGAUAUAGACUGCUAUGCGUGCUAGAAGGUCGCGCGUGGC |  |  | 6.32 nM | 6.63 nM
18 | GGAGAGGUAGGAUAUGGAGCUUAGAACAUGAGGAUCACCCAUGUAGGACCACAUGAUUUGCCAGAAGGACCAGUCC |  |  | 421 nM | 558 nM

Row | Sequence | apparent Kd [1] | apparent Kd [2] | apparent Kd [3] | apparent Kd [4]
19 | UGUUGUUCAGGAUAUGAUGUAUAAUACAUGAGGAUCACCCAUGUAGAUCCUGAAUUGGCGUCAGAAGGGAAUGUUG |  |  | 19.3 nM | 21.9 nM
20 | UCCGCUCGAGGAUAUACAUGAGGAUCACCCAUGUUUCCCUGUUGUUUGGCCUUAGGAUGUAGAAGGCGACGUUA |  |  | 17.7 nM | 17.8 nM
21 | GAUCACUGAGGAUAUACGCAGAUACAAAGUAUCUGAUUGUGACAUGAGGAUCACCCAUGUAGAAGGCAGAGGUC |  |  | 37.2 nM | 124 nM
22 | AAUAUGAGCUGGUCUAAACUCAAAACAUGAGGAUCACCCAUGUAGGAUAUCAGCACGAUAAGUGCUGAGAAGGACAUCCAGCUC |  |  | 16.7 nM | 20.5 nM
23 | AUCAUGUCAGGAUAUCGUGCAGCUACCGAAAGGUAGCUGCACGAGAAGGGACAUGAGGAUCACCCAUGUAUGAA |  |  | 221 nM | 117 nM
24 | GGGUACAUCGGAGGAUAUCAUGUCAAUACAUGAGGAUCACCCAUGUCGAUGGAGACAUCGGAGAUUGAGAAGGCCGAUGUACCG | 66.5 nM | 6.99 nM |  | 
25 | GGACGUCGCAUAAACAUGAGGAUCACCCAUGUAACUAGACAUGAGGAUAUGGAUCCUAAUUGGAUCCAGAAGGUAUGGACGUCC | 298 nM | 200 nM |  | 
26 | ACCGUAUGAACAUGAGGAUCACCCAUGUAACCGAUAACGAAUGAGGAUAUCGAUAGCAAAGCUAUCGAGAAGGCAUGGGACGGU | 224 nM | 43.9 nM |  | 
27 | AAGUAGGAAGGAUAUACAUGGAUAUACAUUCAUGUGGACCUACAUGAGGAUCACCCAUGUAGAAGGUCCUAAUA |  |  | 18.1 nM | 12.1 nM
28 | AAACGCCAACAUGAGGAUCACCCAUGUUCUAGUUUAGGGUCGCAGGAUAUGACUUCGAAGCUUAGUCAGAAGGGUGAAUCCACA | 14.5 nM | 10.5 nM |  | 
29 | CGUUGGUUAGGAUAUGCCCUCCUGGUGGGAAGGCCGGGUGGGUAGAAGGGACAUGAGGAUCACCCAUGUAUGGA |  |  | 72.3 nM | 26.8 nM
30 | GCCGAAGGAGGAUAUACACCCGGUGGCAAAACGCCGGCUCGACAUGAGGAUCACCCAUGUAGAAGGCCUGUGGU |  |  | 16.4 nM | 18 nM
31 | UUGGUUCUCGUAGGAUAUGUAGGAUAUGCCUACAUGAGGAUCACCCAUGUUCGCAUGGCAGAAGGACAGAAGGACGAUCACCAU | 378 nM | 17.3 nM |  | 
32 | GCUCUAUGCGAGAAGGCGUGCAACAUGAGGAUCACCCAUGUCAGAGAUAUGAGGAUAUUGCAUAGAGCAAAAGACGGAAACGUC | 6.68 nM | 4.48 nM |  | 
33 | CUUCAGUCACAGGAUAUGCUCAUCUAAUGAUGAGCAGAAGGGUGAACAUGAGGAUCACCCAUGUUUACGGUGGU |  |  | 621 nM | 487 nM
34 | UUGGACGUCGUGGGAUAUGUAGGAUAUUCCUACAUGAGGAUCACCCAUGUUGACAUGGAAGAAGGACAGAAGGACGAUGUCCAU | 152 nM | 5.55 nM |  | 
35 | CAACUCGGAGGAUAUAGCUGUUCUAACAUGAGGAUCACCCAUGUGCAGUUCCUUGUUAGGCUAGAAGGCCGGUAUA |  |  | 40.6 nM | 99.1 nM
36 | UGUUGUAUUACAGGAUAUCUAUUAAUUUUAUUUAGAGAAGGGUAUUCACAUGAGGAUCACCCAUGUAUAUACGAGGAAGUUGUG | 53.7 nM | 57.1 nM |  | 
